Values after ≈ are worked out from the molar mass of the structure shown. Active and inactive are the calls of the source. The calls are words filed in the database; no cut-off is given here. Where only a bound is given, the exact number is not on record here.

The IC50 is the concentration that gives 50% inhibition. The term inhibition denotes how much of the control response was suppressed. The term hepatocyte CLint denotes the rate of metabolic loss divided by the concentration. Broadly, the bioavailability is dose-corrected exposure relative to a reference, in per cent. For orientation: Papp B→A means how fast a substance crosses the layer from the basolateral side. As a reminder, the fraction unbound is free concentration divided by total concentration. High values mean much free substance, low ones little free substance. As usually defined, the microsomal CLint is the capacity of the preparation to metabolise the compound, expressed as a volume cleared per time. Lower therefore signals slow turnover. For orientation: half-life means the time in which the quantity being followed falls by half. A lower half-life goes with rapid decline. The Papp A→B is how fast a substance crosses the layer from the apical side. The term logD denotes lipophilicity at a set pH, counting ionised and neutral species.

Data set [1] addresses Cytochrome P450 3A4 (Homo sapiens, UniProt P08684). In words: Inhibition of CYP3A4. It is filed as ADME. In short, it runs like this: (§1)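 Inhibition of cytochrome P450 isoforms 1A2, 2C9, 2C19, 2D6 and 3A4, reported as pIC50.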
Data set [2] deals with Collagenase 3 (Homo sapiens, UniProt P45452). In words: Inhibition of recombinant human MMP-13 assessed as substrate cleavage at 15 uM after 20 hrs by fluorescence assay.
Data set [3] concerns the target T1, A disintegrin and metalloproteinase with thrombospondin motifs 4 (Homo sapiens, UniProt O75173).
T1 sequence (O75173 whole entry): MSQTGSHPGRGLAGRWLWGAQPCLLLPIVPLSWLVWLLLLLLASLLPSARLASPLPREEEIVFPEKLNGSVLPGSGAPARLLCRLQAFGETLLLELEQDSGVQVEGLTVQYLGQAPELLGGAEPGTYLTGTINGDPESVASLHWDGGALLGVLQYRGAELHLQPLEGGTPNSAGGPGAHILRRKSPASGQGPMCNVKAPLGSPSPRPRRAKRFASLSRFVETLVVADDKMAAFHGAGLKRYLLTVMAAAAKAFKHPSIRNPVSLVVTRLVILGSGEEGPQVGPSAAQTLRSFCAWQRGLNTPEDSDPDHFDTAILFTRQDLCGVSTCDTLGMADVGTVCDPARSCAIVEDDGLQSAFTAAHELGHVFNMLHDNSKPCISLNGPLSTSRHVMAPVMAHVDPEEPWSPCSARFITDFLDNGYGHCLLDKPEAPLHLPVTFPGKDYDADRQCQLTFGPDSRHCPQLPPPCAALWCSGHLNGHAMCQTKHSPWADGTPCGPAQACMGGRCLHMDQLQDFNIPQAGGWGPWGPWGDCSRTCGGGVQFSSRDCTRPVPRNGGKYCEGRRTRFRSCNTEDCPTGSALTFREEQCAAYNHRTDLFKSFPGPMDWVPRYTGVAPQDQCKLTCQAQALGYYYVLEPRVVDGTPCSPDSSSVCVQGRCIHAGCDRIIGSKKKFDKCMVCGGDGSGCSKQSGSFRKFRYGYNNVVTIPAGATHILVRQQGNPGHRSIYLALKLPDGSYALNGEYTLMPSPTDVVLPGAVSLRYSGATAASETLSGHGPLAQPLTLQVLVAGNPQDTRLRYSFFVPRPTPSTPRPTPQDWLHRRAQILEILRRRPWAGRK
The data set is described as follows: Inhibition of ADAMTS-4 assessed as substrate cleavage after 16 hrs by fluorescence assay. In short, it runs like this:
(§2)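 Enzyme inhibition IC50s derived from at least six measurements, standard errors normally <5% within an assay; a standard compound run to keep assay-to-assay variability within twofold.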

A short description of data set [4]: Volume of distribution at steady state in mouse. In kind it is ADME, organism-based. The conditions noted are these: in vivo, read-out: Vdss.
Data set [5] in a line: Intrinsic clearance in human hepatocytes measured per million cells. It is filed as ADME, cell-based, Liver, Hepatocyte. In short, it runs like this: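 Human hepatocyte metabolism; intrinsic clearance expressed as μL/min/10⁶ cells, reported as mean of six separate experiments.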
The species entered for data set [6] is Homo sapiens. In words: Inhibition of aggrecanase activity in IL-1, OSM and plasminogen-stimulated human articular cartilage explant assessed as reduction in CTXII peptide release at 10 uM after 21 days. In short, it runs like this:
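Human cartilage stimulated with interleukin-1, oncostatin-M and plasminogen for 21 days, without or with 10 µM compound.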

For data set [7], the target named is T2, A disintegrin and metalloproteinase with thrombospondin motifs 5 (Homo sapiens, UniProt Q9UNA0).
T2 sequence (Q9UNA0 whole entry): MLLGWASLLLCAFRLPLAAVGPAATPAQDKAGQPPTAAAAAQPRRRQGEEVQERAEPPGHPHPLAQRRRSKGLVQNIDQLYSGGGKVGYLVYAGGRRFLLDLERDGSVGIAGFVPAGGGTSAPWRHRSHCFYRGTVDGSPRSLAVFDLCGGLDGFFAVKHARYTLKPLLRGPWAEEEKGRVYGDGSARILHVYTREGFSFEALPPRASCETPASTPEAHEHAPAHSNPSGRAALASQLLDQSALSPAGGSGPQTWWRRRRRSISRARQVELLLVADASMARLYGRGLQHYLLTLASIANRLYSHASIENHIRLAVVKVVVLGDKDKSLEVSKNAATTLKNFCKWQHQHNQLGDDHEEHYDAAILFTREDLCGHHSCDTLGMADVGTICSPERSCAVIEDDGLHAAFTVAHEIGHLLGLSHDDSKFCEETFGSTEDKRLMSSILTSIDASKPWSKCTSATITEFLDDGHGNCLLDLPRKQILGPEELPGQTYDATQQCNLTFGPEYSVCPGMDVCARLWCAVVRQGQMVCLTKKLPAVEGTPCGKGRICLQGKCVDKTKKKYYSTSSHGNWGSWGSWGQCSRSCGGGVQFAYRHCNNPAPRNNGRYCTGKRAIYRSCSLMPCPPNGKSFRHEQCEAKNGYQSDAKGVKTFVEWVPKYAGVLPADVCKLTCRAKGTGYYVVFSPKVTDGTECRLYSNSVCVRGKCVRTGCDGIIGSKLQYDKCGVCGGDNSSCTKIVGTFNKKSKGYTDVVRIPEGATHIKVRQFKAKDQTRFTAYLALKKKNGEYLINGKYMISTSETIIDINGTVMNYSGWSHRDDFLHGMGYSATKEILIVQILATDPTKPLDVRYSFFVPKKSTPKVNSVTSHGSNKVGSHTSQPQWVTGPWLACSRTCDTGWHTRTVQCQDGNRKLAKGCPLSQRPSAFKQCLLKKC
The data set is described as follows: Inhibition of ADAMTS-5 assessed as substrate cleavage after 16 hrs by fluorescence assay. In short, it runs like this: as §2

Data set [8] can be described thus: Oral bioavailability in dog. In kind it is ADME, organism-based, Canis lupus familiaris. The conditions noted are these: in vivo.
Data set [9] in a line: Volume of distribution at steady state in rat at 2 mg/kg, iv and 3 to 10 mg/kg, po. In kind it is ADME, organism-based. The conditions noted are these: in vivo, read-out: Vdss.
The target in data set [10] is T3, Cytochrome P450 1A2 (Homo sapiens, UniProt P05177).
T3 sequence (P05177 whole entry): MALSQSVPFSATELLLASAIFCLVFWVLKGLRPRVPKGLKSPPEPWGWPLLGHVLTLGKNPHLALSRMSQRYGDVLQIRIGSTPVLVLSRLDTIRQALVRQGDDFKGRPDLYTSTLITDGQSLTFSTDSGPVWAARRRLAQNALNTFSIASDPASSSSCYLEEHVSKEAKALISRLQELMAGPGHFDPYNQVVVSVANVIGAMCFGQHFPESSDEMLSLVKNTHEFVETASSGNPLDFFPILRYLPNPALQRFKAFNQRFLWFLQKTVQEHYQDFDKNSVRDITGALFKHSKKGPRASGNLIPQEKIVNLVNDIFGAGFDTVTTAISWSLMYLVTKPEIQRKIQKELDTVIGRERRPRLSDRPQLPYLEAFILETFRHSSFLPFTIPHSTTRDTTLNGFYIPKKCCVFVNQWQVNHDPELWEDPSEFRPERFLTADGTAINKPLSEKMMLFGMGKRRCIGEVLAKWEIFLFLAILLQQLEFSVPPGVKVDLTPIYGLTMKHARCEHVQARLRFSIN
In words: Inhibition of CYP1A2. In kind it is ADME. In short, it runs like this:
as §1

Data set [11] has as its target Cytochrome P450 2D6 (Homo sapiens, UniProt P10635). The data set is described as follows: Inhibition of CYP2D6. It is filed as ADME. In short, it runs like this:
as §1

A short description of data set [12]: Apparent permeability across basolateral to apical side in human Caco2 cells at 10 uM. It is filed as ADME, cell-based. The following applies: Caco-2.
In data set [13] the target is Cytochrome P450 2C19 (Homo sapiens, UniProt P33261). The data set is described as follows: Inhibition of CYP2C19. In kind it is ADME. In short, it runs like this: as §1
Sequence of Cytochrome P450 2C19 (P33261 whole entry): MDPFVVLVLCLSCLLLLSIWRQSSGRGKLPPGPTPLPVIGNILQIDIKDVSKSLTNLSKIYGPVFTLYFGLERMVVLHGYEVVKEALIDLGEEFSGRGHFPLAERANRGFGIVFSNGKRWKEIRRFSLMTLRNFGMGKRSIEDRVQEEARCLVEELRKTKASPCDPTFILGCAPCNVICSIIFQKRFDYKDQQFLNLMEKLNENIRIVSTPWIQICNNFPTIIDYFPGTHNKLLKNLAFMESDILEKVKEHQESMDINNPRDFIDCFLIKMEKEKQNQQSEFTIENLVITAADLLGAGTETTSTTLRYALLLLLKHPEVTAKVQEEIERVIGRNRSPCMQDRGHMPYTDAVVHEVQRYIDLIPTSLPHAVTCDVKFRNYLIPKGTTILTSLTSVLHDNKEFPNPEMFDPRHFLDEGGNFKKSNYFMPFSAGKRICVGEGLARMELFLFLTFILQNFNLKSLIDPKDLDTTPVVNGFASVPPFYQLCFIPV
Data set [14] in a line: Free drug level in human. The conditions noted are these: in vivo. In kind it is ADME, organism-based.
The nature of data set [15]: Intrinsic clearance in human liver microsomes. In kind it is ADME, Microsome. In short, it runs like this: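 Human liver microsome metabolism; intrinsic clearance expressed as μL/min/mg, reported as mean of eight separate experiments.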
For orientation: Liver microsomes are vesicles of endoplasmic reticulum, rich in cytochrome P450 enzymes.

A short description of data set [16]: Oral bioavailability in rat. In kind it is ADME, organism-based. The following applies: in vivo.
Data set [17] addresses Voltage-gated inwardly rectifying potassium channel KCNH2 (Homo sapiens, UniProt Q12809).
Data set [18] deals with Cytochrome P450 2C9 (Homo sapiens, UniProt P11712). In words: Inhibition of CYP2C9. In kind it is ADME. In short, it runs like this:
as §1

Data set [19] in a line: Free drug level in dog. It is filed as ADME, organism-based, Canis lupus familiaris. The conditions noted are these: in vivo.
A short description of data set [20]: Volume of distribution at steady state in dog at 1 mg/kg, iv and 1 mg/kg, po. In kind it is ADME, organism-based, Canis lupus familiaris. The conditions noted are these: in vivo, read-out: Vdss.
The test system of data set [21] is Cavia porcellus. In words: Inhibition of ADAMTS4 in sc dosed Dunkin hartley guinea pig spontaneous osteoarthritis model assessed as reduction in NITEGE release in medial cartilage at concentration equivalent to 4 to 7 fold human ADAMTS4 FRET IC50 administered for 7 days. It is filed as functional, organism-based. In short, it runs like this: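 Compound given for 7 days via subcutaneous mini-pump; articular cartilage then dissected from medial tibial plateau of hind knee joints and NITEGE neo-epitope levels measured in cartilage extracts versus vehicle-treated animals; significance P < 0.05.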

A short description of data set [22]: Half life in mouse. It is filed as ADME, organism-based. The following applies: in vivo.
A short description of data set [23]: Thermodynamic solubility of the compound in phosphate buffer at pH 7.4 after 24 hrs. In kind it is physicochemical. The following applies: read-out: Therm_solubility.
Data set [24] is described as follows: Half life in rat at 2 mg/kg, iv and 3 to 10 mg/kg, po. In kind it is ADME, organism-based. The following applies: in vivo.
A short description of data set [25]: Clearance in mouse. It is filed as ADME, organism-based. The conditions noted are these: in vivo.
Data set [26] is described as follows: Free drug level in rat. The following applies: in vivo. It is filed as ADME, organism-based.
Data set [27] is described as follows: Apparent permeability across apical to basolateral side in human Caco2 cells at 10 uM. It is filed as ADME, cell-based. The following applies: Caco-2. In general terms: Caco-2 monolayers are a common model of the intestinal barrier.
Data set [28] can be described thus: Lipophilicity, log D of the compound. It is filed as physicochemical. The following applies: octanol/water.
Data set [29] is filed under the species Homo sapiens. In words: Inhibition of aggrecanase activity in IL-1, OSM and plasminogen-stimulated human articular cartilage explant assessed as reduction in CTXII peptide release at 10 uM after 14 days.
Data set [30] is described as follows: Clearance in dog at 1 mg/kg, iv and 1 mg/kg, po. It is filed as ADME, organism-based, Canis lupus familiaris. The conditions noted are these: in vivo.

Sequence of Cytochrome P450 3A4 (P08684 whole entry, canonical isoform): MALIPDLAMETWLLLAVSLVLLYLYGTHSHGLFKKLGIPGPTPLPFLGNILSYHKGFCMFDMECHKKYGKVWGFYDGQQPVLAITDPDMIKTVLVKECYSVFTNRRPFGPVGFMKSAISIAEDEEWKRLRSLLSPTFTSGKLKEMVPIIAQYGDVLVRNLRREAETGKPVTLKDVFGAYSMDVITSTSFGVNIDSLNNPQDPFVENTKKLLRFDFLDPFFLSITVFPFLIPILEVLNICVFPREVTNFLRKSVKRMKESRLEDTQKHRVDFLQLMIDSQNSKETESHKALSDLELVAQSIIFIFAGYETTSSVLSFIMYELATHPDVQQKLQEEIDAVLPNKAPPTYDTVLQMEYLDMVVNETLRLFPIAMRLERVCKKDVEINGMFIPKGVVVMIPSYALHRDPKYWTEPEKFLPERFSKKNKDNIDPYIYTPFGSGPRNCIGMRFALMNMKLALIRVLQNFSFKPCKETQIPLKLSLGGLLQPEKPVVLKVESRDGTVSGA
Sequence of Cytochrome P450 2C9 (P11712 whole entry): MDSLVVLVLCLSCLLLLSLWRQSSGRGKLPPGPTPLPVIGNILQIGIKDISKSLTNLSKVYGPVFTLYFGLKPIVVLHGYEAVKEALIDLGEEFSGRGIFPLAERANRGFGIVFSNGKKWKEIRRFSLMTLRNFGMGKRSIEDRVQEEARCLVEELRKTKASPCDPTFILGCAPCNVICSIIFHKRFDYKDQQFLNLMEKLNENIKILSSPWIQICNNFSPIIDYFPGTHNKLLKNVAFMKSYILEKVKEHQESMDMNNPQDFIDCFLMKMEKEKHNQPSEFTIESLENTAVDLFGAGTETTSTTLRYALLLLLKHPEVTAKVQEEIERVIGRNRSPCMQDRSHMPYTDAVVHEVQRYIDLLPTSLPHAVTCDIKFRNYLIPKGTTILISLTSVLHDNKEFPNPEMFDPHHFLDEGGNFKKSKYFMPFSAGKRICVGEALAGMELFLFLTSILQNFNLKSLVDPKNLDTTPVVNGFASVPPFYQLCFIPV
Sequence of Cytochrome P450 2D6 (P10635 whole entry): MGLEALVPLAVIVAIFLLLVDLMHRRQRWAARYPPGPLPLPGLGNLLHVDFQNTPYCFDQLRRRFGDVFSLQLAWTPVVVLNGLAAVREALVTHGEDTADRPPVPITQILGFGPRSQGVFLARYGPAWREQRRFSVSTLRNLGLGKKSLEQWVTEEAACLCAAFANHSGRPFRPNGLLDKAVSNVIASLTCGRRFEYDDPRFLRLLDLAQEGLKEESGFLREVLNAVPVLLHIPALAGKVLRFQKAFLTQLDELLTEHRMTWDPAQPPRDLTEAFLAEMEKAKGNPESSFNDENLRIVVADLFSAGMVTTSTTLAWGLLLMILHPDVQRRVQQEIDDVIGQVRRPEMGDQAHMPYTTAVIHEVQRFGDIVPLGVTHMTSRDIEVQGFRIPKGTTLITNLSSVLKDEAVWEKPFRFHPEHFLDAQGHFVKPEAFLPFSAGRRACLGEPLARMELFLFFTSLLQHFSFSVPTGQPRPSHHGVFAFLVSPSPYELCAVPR
Sequence of Voltage-gated inwardly rectifying potassium channel KCNH2 (Q12809 whole entry): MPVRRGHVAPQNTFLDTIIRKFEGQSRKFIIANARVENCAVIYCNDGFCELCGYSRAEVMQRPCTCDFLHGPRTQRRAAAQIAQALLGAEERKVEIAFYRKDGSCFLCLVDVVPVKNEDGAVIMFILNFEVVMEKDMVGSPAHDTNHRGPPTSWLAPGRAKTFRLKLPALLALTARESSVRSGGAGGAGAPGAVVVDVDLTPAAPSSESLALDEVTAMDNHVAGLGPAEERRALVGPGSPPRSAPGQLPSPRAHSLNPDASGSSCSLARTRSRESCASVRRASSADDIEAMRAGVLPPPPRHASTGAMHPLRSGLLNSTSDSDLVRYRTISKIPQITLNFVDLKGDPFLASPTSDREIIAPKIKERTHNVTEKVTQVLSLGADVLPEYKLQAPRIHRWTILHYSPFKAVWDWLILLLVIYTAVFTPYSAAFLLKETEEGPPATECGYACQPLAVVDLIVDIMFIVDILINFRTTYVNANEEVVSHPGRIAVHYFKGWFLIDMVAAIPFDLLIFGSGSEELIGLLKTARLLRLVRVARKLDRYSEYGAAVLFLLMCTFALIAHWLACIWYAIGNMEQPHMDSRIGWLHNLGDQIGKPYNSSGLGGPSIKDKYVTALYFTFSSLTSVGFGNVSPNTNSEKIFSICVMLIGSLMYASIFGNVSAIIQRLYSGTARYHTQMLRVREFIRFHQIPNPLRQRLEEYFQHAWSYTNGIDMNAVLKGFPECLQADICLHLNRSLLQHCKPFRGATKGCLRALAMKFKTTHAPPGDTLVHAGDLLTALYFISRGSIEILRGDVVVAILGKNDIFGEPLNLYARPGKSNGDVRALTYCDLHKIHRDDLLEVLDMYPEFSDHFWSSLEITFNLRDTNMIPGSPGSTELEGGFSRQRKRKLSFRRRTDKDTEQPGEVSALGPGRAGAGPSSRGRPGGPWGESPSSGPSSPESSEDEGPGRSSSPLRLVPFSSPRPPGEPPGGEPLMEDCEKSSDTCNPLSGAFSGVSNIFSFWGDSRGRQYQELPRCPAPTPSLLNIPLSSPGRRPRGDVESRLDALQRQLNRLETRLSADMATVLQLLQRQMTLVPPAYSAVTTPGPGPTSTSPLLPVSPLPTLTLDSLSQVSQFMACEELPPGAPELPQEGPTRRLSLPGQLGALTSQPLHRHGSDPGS

For `O=CN(O)C1(CS(=O)(=O)N2CCN(c3ccc(F)cc3)CC2)CCOCC1`, the IC50 in [1] was greater than 10000 nM; in [3], 21 nM. Also, the inhibition in data set [2] is 97%.
The corresponding values for `O=CN(O)C1(CS(=O)(=O)N2CCN(c3ccc(F)cc3)CC2)CCC1` are 1900 nM, 91 nM and 81%.
As for `Cc1noc(C)c1CCC1CCN(S(=O)(=O)C[C@](C)(C[C@H](C)c2ncc(F)cn2)N(O)C=O)CC1`, the “inhibition (INH)” value in data set [1], in data set [10], in data set [11], in data set [13] and in [18] was “Not Active” each time. Moreover, the Vd in [4] was found to be 7.2 L/kg; in data set [9], 7.4 L/kg; in data set [20], 9.2 L/kg. The intrinsic metabolic clearance (hepatocyte CLint) in data set [5] is less than 2 µL/min/1e6 cells. Further, the inhibition entry in data set [6], in [21] and in data set [29] was “Active” each time. In addition, the IC50 stood at 23 nM in [7] and 65000 nM in data set [17]. Moreover, the bioavailability came to 20% in [8] and 1% in [16]. The Papp B→A at 10 µM in [12] was 10.9 ×10⁻⁶ cm/s. Also, the fraction unbound in data set [14] stood at 0.11; in data set [19], 0.25; in data set [26], 0.22. In data set [15], this compound had a microsomal CLint of 29.4 µL/min/mg. Also, the half-life in data set [22] is 5.4 h; in [24] it was 11 h. Also, the solubility thermodynamic at 24 h in data set [23] was 150 µM (≈ 76.7 µg/mL). For the same compound, the clearance in [25] amounted to 16.8 mL/min/kg; in data set [30] it was 20.7 mL/min/kg. Moreover, in data set [27], the Papp A→B at 10 µM came out at 5.3 ×10⁻⁶ cm/s. For the same compound, the logD in data set [28] was determined as 1.6.
